Sampled rows, rich in hits. Any-hit rate of the full collection: about 6.8%.
AI-2 QS modul = Vibrio harveyi AI-2 quorum sensing modulators, primary screen, JMH597 strain, luminescence/OD600 ratio; Vibrio harveyi JMH597 AI-2 luminescence/OD600 ratio, 9 h; active compounds read low; strain lacks LuxN and CqsS sensors; 0 = neutral-control median; activity change, % at 7.5 µM; actives 0.4% (n = 300,000); in the data active = activity change below about -75%, passing the limit was not always enough; inconclusive = no clear call, values can overlap the other calls;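 note: luminescence divided by OD600 gain over 9 h not by final OD600 alone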
PHOSPHO1 inh = PubChem AID 1565; Phosphoethanolamine/phosphocholine phosphatase (Homo sapiens), Q8TCT1; recombinant PHOSPHO1, absorbance phosphatase assay; inhibition, % at 13.3 µM; actives 1.1% (n = 290,000); in the data active = inhibition above about 60%
Target sequence (Q8TCT1 whole entry, looked up): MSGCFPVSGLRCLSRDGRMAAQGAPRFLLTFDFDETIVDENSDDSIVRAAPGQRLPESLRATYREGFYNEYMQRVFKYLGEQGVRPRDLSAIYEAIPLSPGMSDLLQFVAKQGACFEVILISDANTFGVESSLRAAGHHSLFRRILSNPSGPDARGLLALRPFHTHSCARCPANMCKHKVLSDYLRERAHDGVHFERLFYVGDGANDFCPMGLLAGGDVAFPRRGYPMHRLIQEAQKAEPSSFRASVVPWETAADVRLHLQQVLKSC
HSF1 inhib = HSF1 inhibitors in luciferase reporter cells, primary screen, cell-based, NIH3T3, luminescence | NIH3T3-HGL HSE-luciferase, MG132-induced, luminescence 8 h; active compounds read low | activity change, negative = inhibition, % at 7.5 µM (by protocol) | actives 0.77% (n = 300,000) | AID 2098, 2009;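 active = more than half of replicate wells show activity change below -50%, luminescence cut by over half; inconclusive = some wells, but at most half, below -50%; inactive = no replicate well below -50%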;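 note: luciferase reports HSF-1 transcriptional activity via heat shock element; 0% = median of DMSO wells and -100% = zero luminescence signal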
HSF1 activator = HSF-1 activators, primary screen, NIH3T3-HGL cells, MG132 stress, luminescence, single point; AID 504408, 2011; NIH3T3-HGL HSF-1 luciferase reporter, 8 h; 100% = twice DMSO control signal; activation, % at 9 µM; actives 1.7% (n = 300,000);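 active = mean replicate activation of at least 50% with a set share of replicates each reaching 50%; inconclusive = only one of those two conditions met; inactive = mean below 50% and too few replicates reaching it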;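 note: 0% = median of the neutral control wells and 100% = twice that signal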
core dimer inh = inhibitors of HCV core protein dimerization, primary screen, biochemical, TR-FRET, high-throughput; TR-FRET GST/Flag-core106 dimerization, 1536-well; inhibition, % at 5 µM; actives 0.33% (n = 300,000); AID 1899, 2009;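 active = inhibition above the mean of all tested compounds plus 3 SD, set per screening campaign, cut at about 45% in these data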
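assay system = GST-tagged and Flag-tagged HCV core protein residues 1-106 | controls = unlabelled core106 and no-GST-core106 wells | incubation = compound-protein-antibody incubation 4 h at 22.5 °C | probe or stimulus = Eu donor and XL665 acceptor anti-tag antibodies | read-out = % inhibition based on acceptor/donor emission ratio | signal = TR-FRET 671 and 617 nm emission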
ALR inh = inhibitors of human ALR sulfhydryl oxidase, primary screen, biochemical, H2O2 detection, HRP-luminol luminescence, single point; FAD-linked sulfhydryl oxidase ALR (Homo sapiens), P55789; actives 3.8% (n = 290,000); purified ALR, DTT oxidation; inhibition, % (concentration not given with the values);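 active = mean replicate inhibition above about 79%, with every replicate also reaching it, limit read from the data; inconclusive = only one of the two criteria met; inactive = mean below limit and not every replicate reaching it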
Target sequence (P55789 whole entry, looked up): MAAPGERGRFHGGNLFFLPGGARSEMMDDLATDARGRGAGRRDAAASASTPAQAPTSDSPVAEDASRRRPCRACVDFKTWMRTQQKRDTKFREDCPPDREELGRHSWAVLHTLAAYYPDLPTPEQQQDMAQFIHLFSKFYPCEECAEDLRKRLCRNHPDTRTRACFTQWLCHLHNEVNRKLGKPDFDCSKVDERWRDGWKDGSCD
The depositor's hits bear a star; ? = inconclusive; · = not tested or not shown.

SMILES	AI-2 QS modul	PHOSPHO1 inh	HSF1 inhib	HSF1 activator	core dimer inh	ALR inh
CCN1C(=O)N[C@@H](c2ccco2)C(C(C)=O)=C1C	5	·	-5	-9	-15	-4
COc1ccccc1NS(=O)(=O)c1ccc2c(c1)n(C)c(=O)n2C	18	16	·	·	0	-3
Cc1cccc(OCC(=O)OC2CCN(C)CC2)c1	20	23	-55*	-61	-6	6
O=C(CC(Nc1ccccc1)c1ccccc1)C1CC1 (stereo unspecified)	9	33	-2	-6	-1	·
CCOC(=O)COc1ccccc1/C=C\[N+](=O)[O-]	-90*	-9	-61*	-66	0	23
O=C(COC(=O)Cc1ccccc1F)Nc1cccc(F)c1	25	26	0	-7	-5	36
CN1CCC(=O)N([C@H](CSc2ccccc2)c2ccccc2)CC1	7	-19	-1	-2	9	13
Cc1ccsc1/C=N/NC(=O)c1sccc1C	6	-4	31	64*	-1	-8
COc1ccc(NC2CCCN(C(=O)c3ccc4[nH]c(C)c(C)c4c3)C2)cc1 (stereo unspecified)	-1	19	-1	-2	2	88*
CCCCN(C(=O)COc1ccc(C)cc1OC)c1c(N)n(CCC)c(=O)[nH]c1=O	5	43	-69*	-77	0	0
COc1ccc(CN2CCNC(=O)C2CC(=O)NC2CCCC2)c(C)c1C (stereo unspecified)	10	38	-4	-4	4	2
O=C1N=NC(=O)N1c1ccccc1	1	0	-34	-50	5	87*
CCNC(=S)Nc1ccc(OCc2nc3ccccc3s2)cc1	21	18	12	18	3	30
Cc1ccc(C2=NNC(C(O)C(O)C(O)C(C)O)S2)cc1 (stereo unspecified)	-7	7	38	75*	1	-2
Cc1cc(C(=O)COC(=O)Cc2n[nH]c(=O)c3ccccc23)c(C)n1-c1ccc2c(c1)OCCO2	24	0	-57*	-58	20	-7
COc1ccc(/C=C/C(=O)OCC(=O)NCc2ccco2)cc1OC	20	21	-7	-8	3	-3
CCN(CCCNC(=O)Cn1ncc2c([nH]c3ccc(C)cc32)c1=O)c1cccc(C)c1	21	12	-1	-8	7	-2
CCC(=O)N1C(C(=O)N2CCCC2)CSC1c1ccc(OC)cc1 (stereo unspecified)	6	16	-88*	-90	0	-125
C[C@@H]1C(=O)O[C@H]2CC34[C@H]5C[C@@H](C(C)(C)C)[C@]36[C@@H](OC(=O)[C@@H]6O)O[C@@]4(C(=O)O5)[C@]21O (stereo partly specified)	·	·	·	·	-5	·
Clc1ccc(-c2nnc(-c3ccccc3)o2)cn1	12	·	1	12	·	-5
Cc1cc2sc(NC(=O)c3ccco3)nc2cc1Cl	9	·	37	66*	4	-7
Cn1cc(S(=O)(=O)CC(=O)Nc2ccc3c(c2)OCCO3)c2ccccc21	14	-3	-8	1	3	·
COc1cc(/C=C2\CC/C(=C\c3cc(OC)c(OC)c(OC)c3)C2=O)cc(OC)c1OC	13	-4	12	28	7	-4
COC(=O)CN1C(c2cccc(Cl)c2)=Nc2ccc(Cl)cc2C1c1ccccc1 (stereo unspecified)	12	-7	42	64*	-3	-14
Cc1cc2[nH]c(=O)c(=O)[nH]c2cc1S(=O)(=O)N1CCN(c2ccccc2)CC1	37	23	-4	14	1	97*
SMILES	AI-2 QS modul	PHOSPHO1 inh	HSF1 inhib	HSF1 activator	core dimer inh	ALR inh
S=C1SCN(Cc2cccnc2)CN1Cc1ccccc1	24	2	1	5	0	·
Cc1cccc(/C=N\NC(=O)c2ccc(Cl)cc2)c1O	5	12	209	259*	8	1
CC(=O)c1ccc(OCC(=O)NC2CCCCCC2)cc1	·	·	·	·	·	-1
CN(CC(=O)Nc1cccc(F)c1)C(=O)C1CCN(S(=O)(=O)c2ccc3c(c2)OCCO3)CC1	6	·	2	11	3	-15
Cc1cc(C)c(S(=O)(=O)N2CCOC2CNC(=O)C(=O)NCCc2ccc(S(N)(=O)=O)cc2)c(C)c1 (stereo unspecified)	18	0	-3	4	50*	-2
C(=N\Nc1nc2ccccc2[nH]1)/c1ccccn1	9	2	0	-2	·	·
Cc1cc(C)c(C)c(S(=O)(=O)N2CCC(C(=O)N3CC(C)CC(C)C3)CC2)c1C (stereo unspecified)	12	·	-8	-13	3	-1
COc1ccc(OC)c(NC(=O)CCN2CCN(Cc3ccccc3)CC2)c1	23	-19	-10	-6	8	-52
COc1ccccc1C(=O)Nc1nnc(-c2ccc(F)cc2)o1	27	-9	12	15	-2	0
Fc1ccccc1-c1nc2ccccc2[nH]1	22	3	22	38	-4	·
Cc1ccc(NCc2n[nH]c(=S)n2-c2ccccc2)cc1	9	-3	-39	-43	-20	98*
Cc1ccc(C(=O)OCC(=O)c2ccc(Cl)s2)s1	-7	-14	28	60*	4	-3
Cc1ccc(S(=O)(=O)N2CCCC(C(=O)NCCc3ccccc3)C2)cc1 (stereo unspecified)	15	46	4	-1	-21	-6
Cc1cc(N2CCCC2)nc2ccc(NC(=S)NCCCN3CCC(C)CC3)cc12	22	-33	14	54*	-6	70
Clc1ccc2nc(N3CCCCC3)sc2c1	13	-3	21	56*	0	14
O/N=C\c1ccc(-c2ccccc2)o1	36	0	15	38	0	78*
C=CCn1cccc(C(=O)Nc2ccc(N(C)C)cc2)c1=O	17	-3	12	40	-18	99*
CCCCN1C2=NC(c3ccccc3)CN2c2ccccc21 (stereo unspecified)	32	·	-2	2	-2	93*
COc1ccc(OC)c(C2CC(=O)N3CN(c4ccccc4F)CSC3=C2C#N)c1 (stereo unspecified)	17	86*	2	-10	-7	79*
COc1cc(OC)cc(C(=O)NNC(=O)CCc2ccccc2)c1	22	9	1	7	-5	-1
